Measurements reported in ChEMBL document CHEMBL1154792, “chi-Conopeptide pharmacophore development: toward a novel class of norepinephrine transporter inhibitor (Xen2174) for pain” (J Med Chem, 2009).
Activity calls are given as the source filed them.

Columns and labels:
COS-7 [1] = experiment: (§1) Displacement of [3H]nisoxetine from rat NET expressed in COS7 cells; format: cell-based
[2] = target: T1, Sodium-dependent noradrenaline transporter (Homo sapiens, UniProt P23975); experiment: Displacement of [3H]nisoxetine from human NET expressed in COS7 cells; format: cell-based; conditions: for Activity: COS-7
T1 sequence (P23975 whole entry): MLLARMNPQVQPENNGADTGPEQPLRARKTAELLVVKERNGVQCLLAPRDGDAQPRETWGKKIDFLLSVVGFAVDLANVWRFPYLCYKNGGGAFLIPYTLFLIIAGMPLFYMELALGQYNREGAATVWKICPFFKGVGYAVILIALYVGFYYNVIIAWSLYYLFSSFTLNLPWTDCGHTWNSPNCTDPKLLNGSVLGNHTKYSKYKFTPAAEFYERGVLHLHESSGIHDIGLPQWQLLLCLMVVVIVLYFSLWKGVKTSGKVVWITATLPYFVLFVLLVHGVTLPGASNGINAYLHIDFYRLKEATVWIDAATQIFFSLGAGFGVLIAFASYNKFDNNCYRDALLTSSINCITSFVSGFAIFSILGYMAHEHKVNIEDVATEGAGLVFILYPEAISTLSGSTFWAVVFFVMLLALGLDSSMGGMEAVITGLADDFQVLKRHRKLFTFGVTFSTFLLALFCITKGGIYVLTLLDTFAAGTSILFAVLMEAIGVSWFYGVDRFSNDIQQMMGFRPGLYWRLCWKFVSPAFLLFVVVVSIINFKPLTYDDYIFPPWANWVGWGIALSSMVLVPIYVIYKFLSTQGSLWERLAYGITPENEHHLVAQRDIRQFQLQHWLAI
Method in brief: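 Membranes from COS-7 cells transfected with human NET were incubated with [3H]nisoxetine (4.3 nM) with or without peptide (1 nM to 100 μM, triplicate) for 1 h at RT. Filter-retained radioactivity was counted by liquid scintillation, and values are given as pIC50. Data are means of 2–5 experiments in triplicate; peptide concentration was set by calibrated HPLC at 214 nm.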

Rattus norvegicus [3] = species on record: Rattus norvegicus; experiment: Toxicity in CCI rat pain model assessed as side effects; format: organism-based; conditions: in vivo
Method in brief: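 Rats with unilateral sciatic chronic constriction injury received a single intrathecal bolus via an implanted cannula 14 days after surgery, with morphine and vehicle as comparators. Compound-related behavioural observations were recorded alongside von Frey paw-withdrawal testing. Three animals per analogue.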

Rattus norvegicus [4] = experiment: Antiallodynic activity in CCI rat pain model assessed as efficayin ipsilateral hind paw withdrawal threshold at 0.2 nM, iv; format: functional, organism-based
Method in brief: (§2)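 Unilateral chronic constriction injury of the sciatic nerve in rats. At 14 days post-surgery, a single bolus was given via a chronically implanted intrathecal cannula; morphine and vehicle were comparators. Mechanical allodynia was measured with calibrated von Frey filaments as paw withdrawal threshold in the ipsilateral hindpaw, relative to the pre-dose value. Three animals per analogue; dose chosen from NET potency.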

[5] = target: T1, Sodium-dependent noradrenaline transporter; experiment: Inhibition of human NET expressed in COS7 cells assessed as inhibition of [3H]norepinephrine uptake at 1 uM; format: cell-based; conditions: COS-7
[6] = as §1; format: cell-based; conditions: cos-7
[7] = target: T1, Sodium-dependent noradrenaline transporter; conditions: COS-7
Rattus norvegicus [8] = experiment: Antiallodynic activity in CCI rat pain model assessed as efficayin ipsilateral hind paw withdrawal threshold at 1 nM, iv after 3 hrs; format: functional, organism-based; method in brief: as §2
COS-7 [9] = experiment: Inhibition of rat NET expressed in COS7 cells assessed as inhibition of [3H]norepinephrine uptake; format: cell-based

With `CC(C)C[C@@H]1NC(=O)[C@H](CCCCN)NC(=O)[C@H](Cc2ccc(O)cc2)NC(=O)CNC(=O)[C@@H]2CSSC[C@H](NC1=O)C(=O)N[C@@H](Cc1cnc[nH]1)C(=O)N[C@H](CCC(=O)O)C(=O)N[C@H](C(=O)O)CSSC[C@H](NC(=O)[C@@H](NC(=O)CNC(=O)[C@@H]1CCC(=O)N1)C(C)C)C(=O)N2` the Activity (COS-7 [1]) was “Active” and the Activity [2] was “Active”.
For `CC(C)C[C@@H]1NC(=O)[C@H](CCCCN)NC(=O)[C@H](Cc2ccc(O)cc2)NC(=O)CNC(=O)[C@@H]2CSSC[C@H](NC1=O)C(=O)N[C@@H](Cc1cnc[nH]1)C(=O)N[C@H](Cc1ccc(O)cc1)C(=O)N[C@H](C(=O)O)CSSC[C@H](NC(=O)[C@@H](NC(=O)CNC(=O)[C@@H]1CCC(=O)N1)C(C)C)C(=O)N2`, the Activity (COS-7 [1]) was “Active” and the Activity [2] was “Active”.
For `CC(C)C[C@@H]1NC(=O)[C@H](CCCCN)NC(=O)[C@H](Cc2ccc(O)cc2)NC(=O)CNC(=O)[C@@H]2CSSC[C@H](NC1=O)C(=O)N[C@@H](Cc1cnc[nH]1)C(=O)N1CC[C@H](O)[C@H]1C(=O)N[C@H](C(=O)O)CSSC[C@H](NC(=O)[C@@H](NC(=O)CNC(=O)[C@H](CC(N)=O)NC(=O)[C@@H](N)CCc1ccccc1)C(C)C)C(=O)N2`, the Activity (Rattus norvegicus [3]) was “Toxic” and the Activity (Rattus norvegicus [4]) was “Active”.
With `CC(C)C[C@@H]1NC(=O)[C@H](CCCCN)NC(=O)[C@H](Cc2ccc(O)cc2)NC(=O)CNC(=O)[C@@H]2CSSC[C@H](NC1=O)C(=O)N[C@@H](Cc1cnc[nH]1)C(=O)N1Cc3ccccc3C[C@H]1C(=O)N[C@H](C(=O)O)CSSC[C@H](NC(=O)[C@@H](NC(=O)CNC(=O)[C@@H]1CCC(=O)N1)C(C)C)C(=O)N2` the Activity (COS-7 [1]) was “Active” and the Activity [2] was “Active”.
For `CC(C)C[C@@H]1NC(=O)[C@H](CCCCN)NC(=O)[C@H](Cc2ccc(O)cc2)NC(=O)CNC(=O)[C@@H]2CSSC[C@H](NC1=O)C(=O)N[C@@H](Cc1cnc[nH]1)C(=O)N1CC[C@H](O)[C@H]1C(=O)N[C@H](C(=O)O)CSSC[C@H](NC(=O)[C@@H](NC(=O)CNC(=O)[C@@H]1CCC(=O)N1)C(C)C)C(=O)N2`, the Activity [5] was “Active”, the pIC50 [6] was 6.67 and the IC50 [2] was 182 nM. For the same compound, the logEC50 [7] was -6.74, the Activity (Rattus norvegicus [8]) was “Active” and the logEC50 (COS-7 [9]) was -6.67. The Activity (Rattus norvegicus [3]) was “Toxic”.
For `CC(C)C[C@@H]1NC(=O)[C@H](CCCCN)NC(=O)[C@H](Cc2ccc(O)cc2)NC(=O)CNC(=O)[C@@H]2CSSC[C@H](NC1=O)C(=O)N[C@@H](Cc1cnc[nH]1)C(=O)N[C@H](CCCCN)C(=O)N[C@H](C(=O)O)CSSC[C@H](NC(=O)[C@@H](NC(=O)CNC(=O)[C@@H]1CCC(=O)N1)C(C)C)C(=O)N2`, the Activity (COS-7 [1]) was “Active” and the Activity [2] was “Active”.
